From ChEMBL document CHEMBL4359890, “Design, synthesis of oleanolic acid-saccharide conjugates using click chemistry methodology and study of their anti-influenza activity” (Eur J Med Chem, 2019)
The source made the active and inactive calls. No cut-off for these calls is given here.

Assays:
MDCK = assay: Cytotoxicity against dog MDCK cells assessed as reduction in cell viability at 100 uM measured after 40 hrs by Celltiter-Glo assay; format: cell-based, Canis lupus familiaris
Method in brief: (§1)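 Uninfected MDCK cells were grown overnight in 96-well plates with 1% FBS. They were then exposed to increasing compound concentrations, or to a single 100 μM screen, for 40 h, and viability was read by CellTiter-Glo. CC50 is the concentration causing 50% death of uninfected cells.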

Influenza A virus [1] = assay: Antiviral activity against Influenza A virus A/WSN/33 infected in MDCK cells assessed as reduction in virus-induced cytopathic effect at 100 uM after 40 hrs by Celltiter-Glo assay; format: functional, organism-based
Method in brief: (§2)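 This was a single-concentration screen at 100 μM in MDCK cells infected with A/WSN/33 at MOI 0.1. CPE protection was read by CellTiter-Glo after 40 h of incubation. The inhibition rate was expressed relative to 1% DMSO (final) negative control, with oseltamivir phosphate as the positive control. Experiments were run in triplicate.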

Influenza A virus [2] = assay: Antiviral activity against Influenza A virus A/WSN/33 infected in MDCK cells assessed as reduction in virus-induced cytopathic effect at 100 uM after 40 hrs by Celltiter-Glo assay relative to control; format: functional; details: A/WSN/33, MDCK; method in brief: as §2
[3] = Cytotoxicity against dog MDCK cells assessed as cell viability at 100 uM measured after 40 hrs by Celltiter-Glo assay relative to control; format: cell-based, Canis lupus familiaris; details: read-out: Activity; method in brief: as §1
[4] = Cytotoxicity against dog MDCK cells assessed as reduction in cell viability measured after 40 hrs by Celltiter-Glo assay; format: cell-based, Canis lupus familiaris; method in brief: as §1
Influenza A virus [5] = assay: Antiviral activity against Influenza A virus A/WSN/33 assessed as inhibition of virus-induced cytopathic effect after 40 hrs by Celltiter-Glo assay; format: functional, organism-based; details: A/WSN/33, 40 h
Method in brief: (§3)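 MDCK cells were seeded in 96-well plates, left overnight, then infected with influenza virus at MOI 0.1 and treated with the compound. After 40 h, viability was read by CellTiter-Glo luminescence. 1% DMSO (final) served as the negative control and oseltamivir phosphate as the positive control. IC50 is the concentration that inhibits virus-induced CPE by 50%, taken from dose-response curves in replicate independent experiments.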

[6] = Selectivity index, ratio of CC50 for MDCK cells to IC50 for influenza A virus A/WSN/33; format: toxicity; details: dog, read-out: Ratio CC50/IC50
Method in brief: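 SI was calculated as CC50 (uninfected MDCK, 40 h CellTiter-Glo) divided by IC50 (50% inhibition of A/WSN/33 replication in MDCK, MOI 0.1, 40 h CellTiter-Glo).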

Influenza A virus [7] = assay: Antiviral activity against Influenza A virus A/Victoria/361/2011(H3N2) infected in MDCK cells assessed as inhibition of virus-induced cytopathic effect after 40 hrs by Celltiter-Glo assay; format: functional, organism-based; method in brief: as §3
Influenza B virus [8] = assay: Antiviral activity against Influenza B virus B/Yamagata/16/88(BY) infected in MDCK cells assessed as inhibition of virus-induced cytopathic effect after 40 hrs by Celltiter-Glo assay; format: functional, organism-based; method in brief: as §3
Influenza B virus [9] = assay: Antiviral activity against Influenza B virus B/Sichuan/531/2018(BV) infected in MDCK cells assessed as inhibition of virus-induced cytopathic effect after 40 hrs by Celltiter-Glo assay; format: functional, organism-based; method in brief: as §3
Influenza B virus [10] = assay: Antiviral activity against Influenza B virus B/Massachusetts/2/2012(BV) infected in MDCK cells assessed as inhibition of virus-induced cytopathic effect after 40 hrs by Celltiter-Glo assay; format: functional, organism-based; method in brief: as §3

CC(=O)OC[C@H]1O[C@@H](n2cc(CNC(=O)[C@]34CCC(C)(C)C[C@H]3C3=CC[C@@H]5[C@@]6(C)CC[C@H](O)C(C)(C)[C@@H]6CC[C@@]5(C)[C@]3(C)CC4)nn2)[C@H](OC(C)=O)[C@@H](OC(C)=O)[C@@H]1O[C@H]1O[C@H](COC(C)=O)[C@@H](OC(C)=O)[C@H](OC(C)=O)[C@H]1OC(C)=O
Activity (MDCK): Non-Toxic

CC1(C)CC[C@]2(C(=O)NCc3cn([C@@H]4O[C@H](CO)[C@@H](O[C@H]5O[C@H](CO)[C@@H](O[C@H]6O[C@H](CO)[C@@H](O)[C@H](O)[C@H]6O)[C@H](O)[C@H]5O)[C@H](O)[C@H]4O)nn3)CC[C@]3(C)C(=CC[C@@H]4[C@@]5(C)CC[C@H](O)C(C)(C)[C@@H]5CC[C@]43C)[C@@H]2C1
Activity (Influenza A virus [1]): inactive | Activity (MDCK): Non-Toxic

CC1(C)CC[C@]2(C(=O)NCc3cn([C@@H]4O[C@H](CO)[C@@H](O[C@@H]5O[C@H](CO)[C@H](O)[C@H](O)[C@H]5O)[C@H](O)[C@H]4O)nn3)CC[C@]3(C)C(=CC[C@@H]4[C@@]5(C)CC[C@H](O)C(C)(C)[C@@H]5CC[C@]43C)[C@@H]2C1
Activity (MDCK): Non-Toxic

CC1(C)CC[C@]2(C(=O)NCc3cn([C@H]4O[C@H](CO)[C@@H](O)[C@H](O)[C@@H]4O)nn3)CC[C@]3(C)C(=CC[C@@H]4[C@@]5(C)CC[C@H](O)C(C)(C)[C@@H]5CC[C@]43C)[C@@H]2C1
Activity (MDCK): Non-Toxic

CC(=O)OC[C@H]1O[C@@H](O[C@H]2[C@H](OC(C)=O)[C@@H](OC(C)=O)[C@H](n3cc(CNC(=O)[C@]45CCC(C)(C)C[C@H]4C4=CC[C@@H]6[C@@]7(C)CC[C@H](O)C(C)(C)[C@@H]7CC[C@@]6(C)[C@]4(C)CC5)nn3)O[C@@H]2COC(C)=O)[C@H](OC(C)=O)[C@@H](OC(C)=O)[C@H]1OC(C)=O
Activity (MDCK): Non-Toxic

CC(=O)O[C@@H]1[C@@H](OC(C)=O)[C@H](n2cc(CNC(=O)[C@]34CCC(C)(C)C[C@H]3C3=CC[C@@H]5[C@@]6(C)CC[C@H](O)C(C)(C)[C@@H]6CC[C@@]5(C)[C@]3(C)CC4)nn2)OC[C@@H]1OC(C)=O
Activity (MDCK): Non-Toxic

CC(=O)O[C@@H]1[C@@H](OC(C)=O)[C@H](C)O[C@@H](n2cc(CNC(=O)[C@]34CCC(C)(C)C[C@H]3C3=CC[C@@H]5[C@@]6(C)CC[C@H](O)C(C)(C)[C@@H]6CC[C@@]5(C)[C@]3(C)CC4)nn2)[C@@H]1OC(C)=O
Activity (MDCK): Non-Toxic

CC(=O)OC[C@H]1O[C@H](n2cc(CNC(=O)[C@]34CCC(C)(C)C[C@H]3C3=CC[C@@H]5[C@@]6(C)CC[C@H](O)C(C)(C)[C@@H]6CC[C@@]5(C)[C@]3(C)CC4)nn2)[C@@H](OC(C)=O)[C@@H](OC(C)=O)[C@@H]1OC(C)=O
inhibition at 100 µM (Influenza A virus [2]): > 75% | viability at 40 h, 100 µM [3]: > 75% | CC50 at 40 h [4]: > 100 µM | IC50 (Influenza A virus [5]): 7.22 µM | selectivity ratio [6]: > 13.8 | Activity (MDCK): Non-Toxic

CC1(C)CC[C@]2(C(=O)NCc3cn([C@@H]4O[C@H](CO)[C@@H](O[C@H]5O[C@H](CO)[C@@H](O)[C@H](O)[C@H]5O)[C@H](O)[C@H]4O)nn3)CC[C@]3(C)C(=CC[C@@H]4[C@@]5(C)CC[C@H](O)C(C)(C)[C@@H]5CC[C@]43C)[C@@H]2C1
Activity (MDCK): Non-Toxic

CC1(C)CC[C@]2(C(=O)NCc3cn([C@@H]4OC[C@@H](O)[C@H](O)[C@H]4O)nn3)CC[C@]3(C)C(=CC[C@@H]4[C@@]5(C)CC[C@H](O)C(C)(C)[C@@H]5CC[C@]43C)[C@@H]2C1
inhibition at 100 µM (Influenza A virus [2]): 75% | Activity (MDCK): Toxic

CC1(C)CC[C@]2(C(=O)NCc3cn([C@@H]4O[C@H](CO)[C@H](O)[C@H](O)[C@H]4O)nn3)CC[C@]3(C)C(=CC[C@@H]4[C@@]5(C)CC[C@H](O)C(C)(C)[C@@H]5CC[C@]43C)[C@@H]2C1
Activity (MDCK): Non-Toxic

C[C@@H]1O[C@@H](n2cc(CNC(=O)[C@]34CCC(C)(C)C[C@H]3C3=CC[C@@H]5[C@@]6(C)CC[C@H](O)C(C)(C)[C@@H]6CC[C@@]5(C)[C@]3(C)CC4)nn2)[C@H](O)[C@H](O)[C@H]1O
inhibition at 100 µM (Influenza A virus [2]): 75% | Activity (MDCK): Toxic

CC1(C)CC[C@]2(C(=O)NCc3cn([C@@H]4OC[C@H](O)[C@H](O)[C@H]4O)nn3)CC[C@]3(C)C(=CC[C@@H]4[C@@]5(C)CC[C@H](O)C(C)(C)[C@@H]5CC[C@]43C)[C@@H]2C1
inhibition at 100 µM (Influenza A virus [2]): > 75% | viability at 40 h, 100 µM [3]: > 75% | CC50 at 40 h [4]: > 100 µM | IC50 (Influenza A virus [5]): 12.9 µM | selectivity ratio [6]: > 7.73 | Activity (MDCK): Non-Toxic

CC(=O)OC[C@H]1O[C@@H](n2cc(CNC(=O)[C@]34CCC(C)(C)C[C@H]3C3=CC[C@@H]5[C@@]6(C)CC[C@H](O)C(C)(C)[C@@H]6CC[C@@]5(C)[C@]3(C)CC4)nn2)[C@H](OC(C)=O)[C@@H](OC(C)=O)[C@H]1OC(C)=O
inhibition at 100 µM (Influenza A virus [2]): 75% | Activity (MDCK): Toxic

CC(=O)OC[C@H]1O[C@@H](n2cc(CNC(=O)[C@]34CCC(C)(C)C[C@H]3C3=CC[C@@H]5[C@@]6(C)CC[C@H](O)C(C)(C)[C@@H]6CC[C@@]5(C)[C@]3(C)CC4)nn2)[C@H](OC(C)=O)[C@@H](OC(C)=O)[C@@H]1OC(C)=O
Activity (MDCK): Non-Toxic

CC1(C)CC[C@]2(C(=O)O)CC[C@]3(C)C(=CC[C@@H]4[C@@]5(C)CC[C@H](O)C(C)(C)[C@@H]5CC[C@]43C)[C@@H]2C1 [OLEANOLIC_ACID]
CC50 at 40 h [4]: > 100 µM | IC50 (Influenza A virus [5]): 72.2 µM | selectivity ratio [6]: > 1.38

CCOC(=O)C1=C[C@@H](OC(CC)CC)[C@H](NC(C)=O)[C@@H](N)C1 [OSELTAMIVIR PHOSPHATE]
CC50 at 40 h [4]: > 100 µM | IC50 (Influenza A virus [5]): 1.82 µM | selectivity ratio [6]: > 54.9 | IC50 (Influenza A virus [7]): > 100 µM | IC50 (Influenza B virus [8]): 23.4 µM | IC50 (Influenza B virus [9]): > 100 µM | IC50 (Influenza B virus [10]): > 100 µM

CC1(C)CC[C@]2(C(=O)NCc3cn([C@@H]4O[C@H](CO)[C@@H](O[C@@H]5O[C@H](CO)[C@@H](O)[C@H](O)[C@H]5O)[C@H](O)[C@H]4O)nn3)CC[C@]3(C)C(=CC[C@@H]4[C@@]5(C)CC[C@H](O)C(C)(C)[C@@H]5CC[C@]43C)[C@@H]2C1
Activity (MDCK): Non-Toxic

CC(=O)O[C@@H]1[C@@H](OC(C)=O)[C@H](OC(C)=O)CO[C@H]1n1cc(CNC(=O)[C@]23CCC(C)(C)C[C@H]2C2=CC[C@@H]4[C@@]5(C)CC[C@H](O)C(C)(C)[C@@H]5CC[C@@]4(C)[C@]2(C)CC3)nn1
Activity (MDCK): Non-Toxic

CC(=O)OC[C@H]1O[C@@H](n2cc(CNC(=O)[C@]34CCC(C)(C)C[C@H]3C3=CC[C@@H]5[C@@]6(C)CC[C@H](O)C(C)(C)[C@@H]6CC[C@@]5(C)[C@]3(C)CC4)nn2)[C@H](OC(C)=O)[C@@H](OC(C)=O)[C@@H]1O[C@H]1O[C@H](COC(C)=O)[C@@H](O[C@H]2O[C@H](COC(C)=O)[C@@H](OC(C)=O)[C@H](OC(C)=O)[C@H]2OC(C)=O)[C@H](OC(C)=O)[C@H]1OC(C)=O
Activity (Influenza A virus [1]): inactive | Activity (MDCK): Non-Toxic

CC(=O)OC[C@H]1O[C@@H](n2cc(CNC(=O)[C@]34CCC(C)(C)C[C@H]3C3=CC[C@@H]5[C@@]6(C)CC[C@H](O)C(C)(C)[C@@H]6CC[C@@]5(C)[C@]3(C)CC4)nn2)[C@H](OC(C)=O)[C@@H](OC(C)=O)[C@@H]1O[C@@H]1O[C@H](COC(C)=O)[C@@H](OC(C)=O)[C@H](OC(C)=O)[C@H]1OC(C)=O
Activity (MDCK): Non-Toxic
